# Measurements gathered from unrelated publications.
# Lines come from different studies, so protocols differ.
# Target: Tyrosine-protein kinase ZAP-70 (ZAP70, Homo sapiens, UniProt P43403)
# Residues used in one study (P43403 1-619): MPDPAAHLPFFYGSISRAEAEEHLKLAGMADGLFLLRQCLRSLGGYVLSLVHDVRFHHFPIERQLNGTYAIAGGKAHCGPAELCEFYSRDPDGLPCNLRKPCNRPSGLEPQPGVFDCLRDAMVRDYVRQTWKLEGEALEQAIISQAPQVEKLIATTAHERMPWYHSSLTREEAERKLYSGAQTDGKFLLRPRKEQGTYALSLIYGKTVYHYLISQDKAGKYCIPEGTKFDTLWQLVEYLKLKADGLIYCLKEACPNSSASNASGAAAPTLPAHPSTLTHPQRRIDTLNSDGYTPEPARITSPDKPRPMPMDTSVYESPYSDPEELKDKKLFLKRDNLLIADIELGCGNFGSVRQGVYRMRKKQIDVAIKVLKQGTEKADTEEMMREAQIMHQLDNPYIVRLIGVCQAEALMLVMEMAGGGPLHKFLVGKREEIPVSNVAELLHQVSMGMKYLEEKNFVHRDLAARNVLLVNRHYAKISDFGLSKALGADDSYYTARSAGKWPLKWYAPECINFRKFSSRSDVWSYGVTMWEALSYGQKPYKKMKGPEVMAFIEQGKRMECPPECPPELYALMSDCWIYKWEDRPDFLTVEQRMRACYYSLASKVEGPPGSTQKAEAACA
SMILES,observed,action,method,concentration,endpoint,value
Cc1ccc(C(=O)NCc2ccsc2)cc1C#Cc1cn(C(C)C)c2ncnc(N)c12,enzyme activity,inhibitor,,1 µM,activity vs control,89%
Cc1[nH]c(/C=C2\C(=O)Nc3ccc(F)cc32)c(C)c1C(=O)N[C@H]1CCN(C(=O)N(C)C)C1,enzyme activity,inhibitor,,1 µM,remaining activity,116%
c1nc2c(Nc3ccc4c(c3)OCCO4)nc(Nc3ccc4c(c3)OCCO4)nc2[nH]1,enzyme activity,inhibitor,,10 µM,activity vs control,62%
COCCOc1nc(-c2ccc(Cl)nc2)nc2c1CN(C(=O)c1ncn3ccccc13)CC2,cell-free assay,,competition with immobilised ligand,0.1 µM,remaining binding,95%
COc1cc2ncnc(Nc3ccc(Oc4ccccc4)cc3C)c2cc1OC,enzyme activity,inhibitor,,1 µM,inhibition,0%
C[C@@H]1CN(c2cc(-c3n[nH]c4ccc(OC5(C)CC5)cc34)ncn2)C[C@H](C)O1,cell-free assay,,competition with immobilised ligand,0.1 µM,remaining binding,83%
CC(C)(C)c1nc2c(s1)c1nc(N)ncc1c1ccc(NS(=O)(=O)c3c(F)cccc3F)c(F)c12,enzyme activity,inhibitor,radiometric,1 µM,remaining activity,95%
Cc1cnc(NC2CCOCC2)nc1-n1cnc(C(=O)NC(CN)c2cc(F)cc(Cl)c2)c1 (stereo not drawn),enzyme activity,inhibitor,radiometric,1 µM,remaining activity,115%
CCCOc1ccc([C@H]2[C@H](C(=O)O)[C@@H](c3ccc4c(c3)OCO4)CN2CC(=O)Nc2c(CC)cccc2CC)cc1,cell-free assay,,competition with immobilised ligand,1 µM,remaining binding,50%
Nc1nc(Nc2ccc(S(N)(=O)=O)cc2)nn1C(=O)c1c(F)cccc1F,cell-free assay,,,0.5 µM,remaining signal,94.8%
CS(=O)(=O)Nc1cccc(-c2csc(NC(=O)CSc3nc4nccnc4c(=O)n3CCc3ccccc3)n2)c1,enzyme activity,inhibitor,,10 µM,inhibition,9%
COc1cc(Nc2cnc(C#N)c(O[C@H](C)CN(C)C)n2)ncc1-c1cnn(C)c1,enzyme activity,inhibitor,radiometric,1 µM,remaining activity,104%
Cc1c(NC(=O)c2cc(C(N)=O)nc3cc(F)ccc23)c(C(F)(F)F)nn1Cc1ccc(C(C)(C)C)cc1,cell-free assay,,competition with immobilised ligand,1 µM,remaining binding,100%
Cc1sc(C(=O)NC2COC2)cc1-n1cc(NC(=O)Nc2c(F)cccc2Cl)cn1,enzyme activity,inhibitor,,10 µM,remaining activity,103%
O=C1Nc2ccc(Cl)cc2C1=Cc1cc(Cl)c(O)c(Cl)c1,cell-free assay,,,0.5 µM,remaining signal,95%
CCCS(=O)(=O)Nc1ccc(F)c(C(=O)c2c[nH]c3ncc(-c4ccc(Cl)cc4)cc23)c1F,enzyme activity,inhibitor,,1 µM,inhibition,< 10%
Nc1ncnc2occ(-c3ccc(NC(=O)Nc4cc(C(F)(F)F)ccc4F)cc3)c12,cell-free assay,inhibitor,,20 µM,remaining signal,2.4%
Cc1cc(NC(=O)c2cccc3cc(-c4cccc5[nH]nc(N)c45)ccc23)ccc1F,enzyme activity,inhibitor,,0.1 µM,activity vs control,109%
O=C1NC(=O)c2cc(Nc3ccc(F)cc3)c(Nc3ccc(F)cc3)cc21,cell-free assay,,,0.5 µM,remaining signal,78.8%
CNC(=O)c1cc(Oc2ccc(NC(=O)Nc3ccc(Cl)c(C(F)(F)F)c3)cc2)ccn1,enzyme activity,inhibitor,,0.3 µM,inhibition,-1%
CNCc1ccc(-c2cc(-c3nc(-c4ccc(S(=O)(=O)C(C)C)cc4)cnc3N)on2)cc1,enzyme activity,inhibitor,,2 µM,inhibition,0%
Cc1cc(C)c(-n2ccn3nc(-c4cccnc4)cc23)cc1NC(=O)c1cc(C#N)cc(S(F)(F)(F)(F)F)c1,cell-free assay,,competition with immobilised ligand,0.1 µM,remaining binding,79.9%
CCN(CC)CCNC(=O)c1c(C)[nH]c(/C=C2\C(=O)Nc3ccc(F)cc32)c1C,enzyme activity,inhibitor,,10 µM,inhibition,11%
FC(F)(F)Oc1cccc(-c2cnc3ccc(-c4ccncc4)nn23)c1,enzyme activity,inhibitor,radiometric,1 µM,activity vs control,116%
NS(=O)(=O)c1cc(NC(=O)Cc2ccccc2)ccc1Oc1cccc(Cl)c1,cell-free assay,,competition with immobilised ligand,1 µM,remaining binding,87%
O=C(Nc1cnn(-c2csc(C(=O)NC3COC3)c2)c1)Nc1c(F)cccc1Cl,enzyme activity,inhibitor,,5 µM,remaining activity,104%
O=C(Nc1ccc(Oc2ccc(F)cc2)cc1)N1CCc2ncccc2[C@H]1c1ccc(F)cc1,cell-free assay,,competition with immobilised ligand,1 µM,remaining binding,91%
CCN(CC)CCNC(=O)c1c(C)[nH]c(/C=C2\C(=O)Nc3ccc(F)cc32)c1C,enzyme activity,inhibitor,,1 µM,remaining activity,110%
COc1ccc(COc2ccc(Cc3cnc(N)nc3N)cc2OC)cc1,cell-free assay,,,0.5 µM,remaining signal,94.3%
O=C(O)c1cc(-c2ccc(C3CCNCC3)cc2)c2ccc(-c3ccc(C(F)(F)F)cc3)cc2c1,cell-free assay,,competition with immobilised ligand,1 µM,remaining binding,100%
